Reference: ChEMBL document CHEMBL2406909, “Hydrolysis reactions of the taccalonolides reveal structure-activity relationships” (J Nat Prod, 2013)
Calls of active or inactive are those of the source. The calls are words filed in the database; no cut-off is given here.

Tests used:
HeLa [1] = assay: Antiproliferative activity against human HeLa cells after 48 hrs by SRB assay; type: functional, cell-based
HeLa [2] = assay: Antiproliferative activity against human HeLa cells; type: functional, cell-based
Method in brief: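 HeLa cells (ATCC) grown in Basal Medium Eagle with 10% FBS and 50 μg/mL gentamicin and exposed to compound for 48 h. Cells then TCA-fixed and stained with sulforhodamine B, with density read as absorbance at 560 nm. IC50 (50% inhibition of proliferation) taken ± SD from three independent experiments, each run in triplicate.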

HeLa [3] = assay: Stabilization of microtubule in human HeLa cells assessed as increase in cellular density of interphase microtubules at 50 uM after 18 hrs by immunofluoroescence analysis; type: cell-based
Method in brief: (§1)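 HeLa cells in Basal Medium Eagle with 10% FBS and gentamicin, treated with vehicle or taccalonolide for 18 h. Interphase microtubules visualized by indirect immunofluorescence with a β-tubulin antibody and imaged by fluorescence microscopy. Microtubule density and bundling judged from representative images against vehicle-treated cells.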

HeLa [4] = assay: Stabilization of microtubule in human HeLa cells assessed as increase in cellular density of interphase microtubules at 10 uM after 18 hrs by immunofluoroescence analysis; type: cell-based; method in brief: as §1

SMILES	IC50 (HeLa [1])	IC50 (HeLa [2])	Activity (HeLa [3])	Activity (HeLa [4])
CC(=O)O[C@H]1C[C@H]2[C@H]([C@@H]3[C@@H](O)[C@@H]4[C@H]([C@H](C)C=C5OC(=O)[C@@](C)(O)[C@@]54C)[C@]31C)[C@@H](O)C(=O)[C@H]1C[C@@H]3O[C@@H]3[C@H](OC(C)=O)[C@@]12C [TACCALONOLIDE N]	8.5 µM	–	–	–
CC(=O)O[C@H]1[C@H]2[C@H]([C@@H]3[C@@H](O)[C@@H]4[C@H]([C@H](C)C=C5OC(=O)[C@@](C)(O)[C@@]54C)[C@@]3(C)[C@H]1OC(C)=O)[C@@H](O)C(=O)[C@H]1C[C@@H]3O[C@@H]3[C@H](OC(C)=O)[C@]21C [TACCALONOLIDE B]	3.12 µM	–	–	–
CC(=O)O[C@@H]1[C@H]2[C@H]3[C@H]([C@H](OC(C)=O)[C@H](OC(C)=O)[C@]2(C)[C@@H]2[C@@H]1[C@]1(C)C(=C[C@H]2C)OC(=O)[C@@]1(C)O)[C@]1(C)[C@H](C[C@@H]2O[C@@H]2[C@@H]1OC(C)=O)C(=O)[C@@H]3O [TACCALONOLIDE A]	5.32 µM	–	–	–
CC(=O)O[C@@H]1[C@H]2[C@H]3[C@H]([C@H](OC(C)=O)[C@H](OC(C)=O)[C@]2(C)[C@H]2[C@H](C)[C@@H]4O[C@@]45OC(=O)[C@@](C)(O)[C@]5(C)[C@H]12)[C@]1(C)[C@H](C[C@@H]2O[C@@H]2[C@@H]1OC(C)=O)C(=O)[C@@H]3O	–	0.023 µM	–	–
CC(=O)O[C@@H]1[C@H]2[C@@H]3[C@@H](O)C(=O)[C@H]4C[C@@H]5O[C@@H]5[C@H](OC(C)=O)[C@]4(C)[C@H]3C[C@H](OC(C)=O)[C@]2(C)[C@@H]2[C@@H]1[C@]1(C)C(=C[C@H]2C)OC(=O)[C@@]1(C)O [TACCALONOLIDE E]	39.5 µM	–	–	–
CC(=O)O[C@H]1[C@H]2[C@H]([C@@H]3[C@@H](O)[C@@H]4[C@H]([C@H](C)[C@@H]5O[C@@]56OC(=O)[C@@](C)(O)[C@]46C)[C@@]3(C)[C@H]1OC(C)=O)[C@@H](O)C(=O)[C@H]1C[C@@H]3O[C@@H]3[C@H](OC(C)=O)[C@]21C	–	0.0042 µM	–	–
CC(=O)O[C@H]1C[C@H]2[C@H]([C@@H]3[C@H]4OC(=O)[C@@](C)(O)[C@@]5(C)C(=O)C[C@@H](C)[C@@H]([C@@H]45)[C@]31C)[C@@H](O)C(=O)[C@H]1C[C@@H]3O[C@@H]3[C@H](OC(C)=O)[C@@]12C	> 50 µM	–	inactive	–
CC(=O)O[C@H]1C[C@H]2[C@H]([C@@H]3[C@@H](O)[C@@H]4[C@H]([C@H](C)C=C5OC(=O)[C@@](C)(O)[C@@]54C)[C@]31C)[C@@H](O)C(=O)[C@H]1C[C@@H]3O[C@@H]3[C@H](O)[C@@]12C	1.5 µM	–	–	Active
CC(=O)O[C@H]1[C@H]2[C@@H](C(=O)[C@H](O)[C@H]3C[C@@H]4O[C@@H]4[C@H](OC(C)=O)[C@]23C)[C@@H]2[C@@H](O)[C@@H]3[C@H]([C@H](C)C=C4OC(=O)[C@@](C)(O)[C@@]43C)[C@@]2(C)[C@H]1OC(C)=O	49.2 µM	–	–	–
CC(=O)O[C@H]1[C@H]2[C@H]([C@@H]3[C@H]4OC(=O)[C@@](C)(O)[C@@]5(C)C(=O)C[C@@H](C)[C@@H]([C@@H]45)[C@@]3(C)[C@H]1OC(C)=O)[C@@H](O)C(=O)[C@H]1C[C@@H]3O[C@@H]3[C@H](OC(C)=O)[C@]21C	> 50 µM	–	inactive	–
CC(=O)O[C@H]1C[C@H]2[C@H]([C@@H]3[C@@H](O)[C@@H]4[C@H]([C@H](C)C=C5OC(=O)[C@@](C)(O)[C@@]54C)[C@]31C)[C@@H](O)C(=O)[C@@]1(O)C[C@@H]3O[C@@H]3[C@H](OC(=O)CC(C)C)[C@]21C	2 µM	–	Active	–
CC(=O)O[C@H]1C[C@H]2[C@H]([C@@H]3[C@@H](O)[C@@H]4[C@H]([C@H](C)C=C5OC(=O)[C@@](C)(O)[C@@]54C)[C@]31C)[C@@H](O)C(=O)[C@@]1(O)C[C@@H]3O[C@@H]3[C@H](OC(C)=O)[C@]21C	34.4 µM	–	Active	–
